Source: ChEMBL document CHEMBL2413010, “Design and synthesis of 2-phenyl-1,4-dioxa-spiro[4.5]deca-6,9-dien-8-ones as potential anticancer agents starting from cytotoxic spiromamakone A” (Eur J Med Chem, 2013)

Tested on: HeLa
Test: Ratio of spiromamakone A IC50 to compound IC50 for human HeLa cells assessed as cell survival after 48 hrs by WST-8 method
Type: functional
Settings: not given

For `O=C1C=C[C@@]2(C=C1Cl)OC[C@@H](c1ccc(I)cc1)O2` (mixture of isomers), the “Ratio IC50” value was 15.

Tested on: HeLa
Test: Cytotoxicity against human HeLa cells assessed as cell survival after 48 hrs by WST-8 method
Type: functional, cell-based
Settings: Homo sapiens, HeLa, 48 h
Procedure, shortened: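 HeLa cells grown in DMEM with 10% FBS, penicillin and streptomycin at 37 °C, 5% CO2. Cells seeded at 1.0 × 10³ per well and left overnight, then exposed for 48 h to compounds in DMSO at various concentrations, with DMSO as negative control. WST-8 added for 1 h at 37 °C; formazan read at 450 nm. IC50 taken as concentration giving 50% cell survival.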

Point of comparison: `O=C1C=C[C@@]2(C=C1Cl)OC[C@@H](c1ccc(-c3cncnc3)cc1)O2` (racemic), IC50 4600 nM. Against it:
- O=C1C=CC(=O)C12C(O)C=CC21Oc2cccc3cccc(c23)O1 (configuration not stated) — 2.1-fold lower, 2200 nM
- O=C1C=C[C@@]2(C=C1Cl)OC[C@@H](c1ccc(I)cc1)O2 (mixture of isomers) — 33-fold lower, 140 nM
- O=C1C=CC2(C=C1)OCC(c1ccc(-c3cnccc3Cl)cc1)O2 (racemic) — 3.5-fold lower, 1300 nM
- O=C1C=CC2(C=C1)OCC(c1ccc(-c3cccc(Cl)c3)cc1)O2 (racemic) — 3.3-fold lower, 1400 nM
- O=C1C=CC2(C=C1)OCC(c1ccc(-c3cccc(C(=O)O)c3)cc1)O2 (racemic) — within 1.5-fold, 3100 nM
- O=C1C=CC2(C=C1)OCC(c1ccc(-c3ccc(C(=O)O)cc3)cc1)O2 (racemic) — 2.7-fold lower, 1700 nM
- COC(=O)c1cccc(-c2ccc(C3COC4(C=CC(=O)C=C4)O3)cc2)c1 (racemic) — 3.1-fold lower, 1500 nM
- COC(=O)c1ccc(-c2ccc(C3COC4(C=CC(=O)C=C4)O3)cc2)cc1 (racemic) — 1.8-fold lower, 2600 nM
- CCCOC(=O)c1cccc(-c2ccc(C3COC4(C=CC(=O)C=C4)O3)cc2)c1 (racemic) — 5.8-fold lower, 800 nM
- CCCOC(=O)c1ccc(-c2ccc(C3COC4(C=CC(=O)C=C4)O3)cc2)cc1 (racemic) — 5.6-fold lower, 820 nM
- O=C1C=CC2(C=C1)OCC(c1ccc(-c3cccc(C(F)(F)F)c3)cc1)O2 (racemic) — 5.8-fold lower, 800 nM
- O=C1C=CC2(C=C1)OCC(c1ccc(-c3ccccc3OCc3ccccc3)cc1)O2 (racemic) — 4.8-fold lower, 960 nM
- CN(C)c1ccc(-c2ccc(C3COC4(C=CC(=O)C=C4)O3)cc2)cc1 (racemic) — within 1.5-fold, 3500 nM
- CS(=O)(=O)c1ccc(-c2ccc(C3COC4(C=CC(=O)C=C4)O3)cc2)cc1 (racemic) — 2.7-fold lower, 1700 nM
- CC(=O)Nc1ccc(-c2ccc(C3COC4(C=CC(=O)C=C4)O3)cc2)cc1 (racemic) — 5.1-fold lower, 900 nM
- COC(=O)c1cc(-c2ccc(C3COC4(C=CC(=O)C=C4)O3)cc2)ccc1F (racemic) — 2.6-fold lower, 1800 nM
- O=C1C=CC2(C=C1)OCC(c1ccc(-c3cccnc3)cc1)O2 (racemic) — 3.1-fold lower, 1500 nM
- O=C1C=CC2(C=C1)OCC(c1ccc(-c3ccncc3)cc1)O2 (racemic) — within 1.5-fold, 4500 nM
- O=C1C=CC2(C=C1)OCC(c1ccc(-c3cncnc3)cc1)O2 (racemic) — within 1.5-fold, 3200 nM
- O=C1C=CC2(C=C1)OCC(c1ccc(-c3ccoc3)cc1)O2 (racemic) — 1.8-fold lower, 2500 nM
- O=C1C=CC2(C=C1)OCC(c1ccc(-c3ccsc3)cc1)O2 (racemic) — 1.8-fold lower, 2500 nM
- O=C1C=CC2(C=C1)OCC(c1ccc(-c3cnc4ccccc4c3)cc1)O2 (racemic) — 5.8-fold lower, 790 nM
- O=C1C=C[C@@]2(C=C1Cl)OC[C@@H](c1ccc(-c3cccnc3)cc1)O2 (racemic) — 2-fold higher, 9400 nM
- O=C1C=C[C@@]2(C=C1Cl)OC[C@@H](c1ccc(-c3ccncc3)cc1)O2 (racemic) — 2-fold lower, 2300 nM
- O=C1C=C[C@@]2(C=C1Cl)OC[C@@H](c1ccc(-c3cnc4ccccc4c3)cc1)O2 (racemic) — 1.7-fold lower, 2700 nM
- O=C1C=CC2(C=C1)OCC(c1ccc(Br)cc1)O2 (racemic) — 1.9-fold lower, 2400 nM
- O=C1C=CC2(C=C1)OCC(c1cccc(I)c1)O2 (racemic) — 2.9-fold lower, 1600 nM
- O=C1C=CC2(C=C1)OCC(c1ccc(I)cc1)O2 (racemic) — 4.2-fold lower, 1100 nM
- O=C1C=CC2(C=C1)OCC(c1cccc(-c3ccccc3)c1)O2 (racemic) — 3.3-fold lower, 1400 nM
- O=C1C=CC2(C=C1)OCC(c1cccc(-c3cccc(F)c3)c1)O2 (racemic) — 2.9-fold lower, 1600 nM
- O=C1C=CC2(C=C1)OCC(c1cccc(-c3ccc(F)cc3)c1)O2 (racemic) — 6.9-fold lower, 670 nM
- O=C1C=CC2(C=C1)OCC(c1cccc(-c3cccc(Cl)c3)c1)O2 (racemic) — 2.6-fold lower, 1800 nM
- O=C1C=CC2(C=C1)OCC(c1cccc(-c3ccc(Cl)cc3)c1)O2 (racemic) — 5.4-fold lower, 850 nM
- CS(=O)(=O)c1ccc(-c2cccc(C3COC4(C=CC(=O)C=C4)O3)c2)cc1 (racemic) — 5.8-fold lower, 790 nM
- CC(=O)Nc1ccc(-c2cccc(C3COC4(C=CC(=O)C=C4)O3)c2)cc1 (racemic) — 5.2-fold lower, 880 nM
- O=C1C=CC2(C=C1)OCC(c1cccc(-c3cnccc3Cl)c1)O2 (racemic) — 2.7-fold lower, 1700 nM
- O=C1C=CC2(C=C1)OCC(c1cccc(-c3ccco3)c1)O2 (racemic) — within 1.5-fold, 3200 nM
- O=C1C=CC2(C=C1)OCC(c1cccc(-c3ccsc3)c1)O2 (racemic) — 5.1-fold lower, 910 nM
- O=C1C=CC2(C=C1)OCC(c1cccc(-c3cccc4ccccc34)c1)O2 (racemic) — 3.5-fold lower, 1300 nM
- O=C1C=CC2(C=C1)OCC(c1cccc(-c3ccc4ccccc4c3)c1)O2 (racemic) — 3.5-fold lower, 1300 nM
- O=C1C=CC2(C=C1)OCC(c1cccc(-c3cnc4ccccc4c3)c1)O2 (racemic) — 1.9-fold lower, 2400 nM
- O=C1C=CC2(C=C1Cl)OCC(c1ccc(Cl)cc1)O2 (racemic; form 2) — 1.7-fold lower, 2700 nM
- O=C1C=CC2(C=C1Cl)OCC(c1cccc(I)c1)O2 (racemic; form 2) — 2.9-fold lower, 1600 nM
- O=C1C=C[C@]2(C=C1Cl)OC[C@@H](c1ccc(I)cc1)O2 (relative stereo) — 1.9-fold lower, 2400 nM
- O=C1C=CC2(C=C1Cl)OCC(c1cccc(Br)c1)O2 (stereo in doubt) — 7.5-fold lower, 610 nM

Same assay, conditions: hela

Point of comparison: `O=C1C=CC2(C=C1Cl)OCC(c1ccc(Cl)cc1)O2` (racemic; form 1), IC50 2900 nM. Against it:
- O=C1C=CC2(C=C1Cl)OCC(c1ccc(Br)cc1)O2 (mixture of isomers) — 1.6-fold higher, 4500 nM
- O=C1C=CC2(C=C1Cl)OCC(c1cccc(Br)c1)O2 (racemic) — 4.5-fold lower, 640 nM
- O=C1C=CC2(C=C1Cl)OCC(c1cccc(I)c1)O2 (racemic; form 1) — 1.9-fold lower, 1500 nM
- O=C1C=CC2(C=C1Cl)OCC(c1ccc(Br)cc1)O2 (stereo in doubt) — within 1.5-fold, 2100 nM
